This is an account of results in ChEMBL document CHEMBL1817573, “Synthesis, structure elucidation, determination of the lipophilicity and identification of antitumour activities in vitro of novel 3-(2-furanyl)-8-aryl-7,8-dihydroimidazo[2,1-c][1,2,4]triazin-4(6H)-ones with a low cytotoxicity towards normal human skin fibroblast cells” (Bioorg Med Chem, 2011).

Data set [1] can be described thus: Lipophilicity, log Kw of the compound in methanol-water mixture by RP-HPLC. It counts as physicochemical. In a few lines: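 Isocratic RP-HPLC on a C18 column (150 × 4.6 mm, 5 µm) at 22 °C, 1 mL/min, DAD detection. Mobile phases were methanol (30–80%), 20% acetate buffer pH 3.5 (0.2 M acetate, pH measured in aqueous solution) and 0.01 M/L octane-1-sulfonic acid sodium salt. log kw was extrapolated with the Snyder–Soczewiński equation.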

The test system of data set [2] is HeLa. The data set can be described thus: Growth inhibition of human HeLa cells at 50 ug/ml after 72 hrs by spectrophotometric analysis. Type of data set: functional. To be noted: read-out: GI. In a few lines: (§1)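 Normal primary human skin fibroblasts (HSF), HeLa (ECACC 93021013) and T47D (ECACC 85102201) were each seeded at 10⁴ cells/mL. Compounds were predissolved in DMSO and tested at a single 50 µg/mL (about 0.14–0.18 mM). Cultures were incubated at 37 °C, 5% CO₂, 90% humidity for 24, 48 or 72 h, and percent growth inhibition was read spectrophotometrically.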

In data set [3] the test system is HeLa. The data set can be described thus: Growth inhibition of human HeLa cells at 50 ug/ml after 24 hrs by spectrophotometric analysis. The note with it: read-out: GI. Type of data set: functional. An outline of the steps: as §1
For data set [4], the system named is HeLa. The experiment in a line: Growth inhibition of human HeLa cells at 50 ug/ml after 48 hrs by spectrophotometric analysis. It counts as functional. The note with it: read-out: GI. In a few lines: as §1
The subject of data set [5] is T47D. The experiment in a line: Growth inhibition of human T47D cells at 50 ug/ml after 24 hrs by spectrophotometric analysis. Type of data set: functional. The note with it: read-out: GI. In a few lines:
as §1

The test system of data set [6] is T47D. The data set can be described thus: Antitumor activity against human T47D cells after 72 hrs by spectrophotometric analysis. Type of data set: functional, cell-based. In a few lines: (§2)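 Cancer lines were HeLa (ECACC 93021013, cervix epitheloid carcinoma) and T47D (ECACC 85102201, breast carcinoma). Cells were seeded at 10⁴ cells/mL, treated with compounds dissolved in DMSO, and incubated at 37 °C, 5% CO₂, 90% humidity for 24, 48 or 72 h. Read-out was the BrdU assay, and IC50 was calculated from dose–response curves.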

Data set [7] deals with HeLa. The data set can be described thus: Antitumor activity against human HeLa cells after 72 hrs by spectrophotometric analysis. It counts as functional, cell-based. In a few lines: as §2
Data set [8] deals with HeLa. The experiment in a line: Antitumor activity against human HeLa cells after 48 hrs by spectrophotometric analysis. Type of data set: functional, cell-based. An outline of the steps:
as §2

Data set [9] has as its system T47D. The experiment in a line: Antitumor activity against human T47D cells after 48 hrs by spectrophotometric analysis. Type of data set: functional, cell-based. An outline of the steps:
as §2

The test system of data set [10] is T47D. The experiment in a line: Growth inhibition of human T47D cells at 50 ug/ml after 72 hrs by spectrophotometric analysis. It counts as functional. To be noted: read-out: GI. An outline of the steps:
as §1

The test system of data set [11] is T47D. The experiment in a line: Growth inhibition of human T47D cells at 50 ug/ml after 48 hrs by spectrophotometric analysis. It counts as functional. To be noted: read-out: GI. In a few lines:
as §1

Data set [12] is described as follows: Growth inhibition of human HSF cells at 50 ug/ml after 48 hrs by spectrophotometric analysis. Type of data set: cell-based. The note with it: read-out: GI. An outline of the steps:
as §1

Data set [13] can be described thus: Growth inhibition of human HSF cells at 50 ug/ml after 24 hrs by spectrophotometric analysis. Type of data set: cell-based. The note with it: read-out: GI. An outline of the steps:
as §1

The test system of data set [14] is T47D. The experiment in a line: Antitumor activity against human T47D cells after 24 hrs by spectrophotometric analysis. It counts as functional, cell-based. An outline of the steps:
as §2

Data set [15] can be described thus: Growth inhibition of human HSF cells at 50 ug/ml after 72 hrs by spectrophotometric analysis. Type of data set: cell-based. To be noted: read-out: GI. An outline of the steps: as §1
Data set [16] concerns HeLa. The data set can be described thus: Antitumor activity against human HeLa cells after 24 hrs by spectrophotometric analysis. It counts as functional, cell-based. An outline of the steps: as §2

In general, IC50 refers to the concentration that inhibits the measured activity by half. Low readings indicate higher potency, high ones lower potency. Take `O=c1c(-c2ccco2)nnc2n1CCN2c1ccccc1`: the logKw in data set [1] came to 2.64. Further, the inhibition of growth at 50 µg/mL worked out at 100% in data set [2]; 50% in [3]; 75% in data set [4]; 50% in data set [5]; 95% in [10]; 85% in data set [11]. The IC50 in data set [6] was determined as 100 µM; in data set [7], 100 µM; in [8], 130 µM; in [9], 110 µM; in data set [14], 180 µM; in data set [16], 180 µM. The inhibition at 48 h, 50 ug/ml in data set [12] is 50%. In [13], the inhibition at 24 h, 50 ug/ml was 50%. Further, in data set [15], the inhibition at 72 h, 50 ug/ml is 60%.
As for `Cc1ccccc1N1CCn2c1nnc(-c1ccco1)c2=O`, the logKw in data set [1] was 2.48. Also, the inhibition of growth at 50 µg/mL in data set [2] stood at 50%; in [3], 25%; in data set [4], 25%; in data set [5], 25%; in data set [10] it was 75%; in data set [11] it was 50%. Besides, in [12], the inhibition at 48 h, 50 ug/ml came out at 0%. For the same molecule, the inhibition at 24 h, 50 ug/ml in data set [13] came out at 0%. Also, the inhibition at 72 h, 50 ug/ml in [15] was found to be 0%.
Consider `Cc1ccc(N2CCn3c2nnc(-c2ccco2)c3=O)cc1`, for which, in [1], the logKw was 3.27. In addition, the inhibition of growth at 50 µg/mL in data set [2] is 80%; in data set [3], 50%; in data set [4], 50%; in data set [5], 40%; in data set [10] it was 80%; in [11], 60%. The inhibition at 48 h, 50 ug/ml in [12] came out at 50%. The inhibition at 24 h, 50 ug/ml in data set [13] was 30%. In data set [15], the inhibition at 72 h, 50 ug/ml was 50%.
For the molecule `Cc1cccc(N2CCn3c2nnc(-c2ccco2)c3=O)c1C`, the logKw in data set [1] worked out at 3. The inhibition of growth at 50 µg/mL in data set [2] was 90%; in data set [3] it was 60%; in data set [4] it was 75%; in data set [5] it was 0%; in [10] it was 25%; in data set [11] it was 15%. Further, the inhibition at 48 h, 50 ug/ml in [12] is 0%. For the same molecule, in data set [13], the inhibition at 24 h, 50 ug/ml is 0%. Further, the inhibition at 72 h, 50 ug/ml in [15] was 0%.
With `COc1ccccc1N1CCn2c1nnc(-c1ccco1)c2=O`, the logKw in data set [1] turned out to be 2.54. The inhibition of growth at 50 µg/mL in [2] was determined as 80%; in data set [3], 25%; in data set [4], 35%; in data set [5] it was 0%; in data set [10], 70%; in [11] it was 30%. Also, the inhibition at 48 h, 50 ug/ml in data set [12] came out at 0%. Moreover, the inhibition at 24 h, 50 ug/ml in [13] was 0%. Also, in [15], the inhibition at 72 h, 50 ug/ml worked out at 5%.
As for `COc1ccc(N2CCn3c2nnc(-c2ccco2)c3=O)cc1`, the logKw in [1] is recorded as 2.89. In addition, the inhibition of growth at 50 µg/mL in data set [2] is 95%; in data set [3] it was 80%; in data set [4], 80%; in data set [5], 50%; in data set [10] it was 80%; in data set [11], 70%. Further, the inhibition at 48 h, 50 ug/ml in data set [12] is 50%. Moreover, the inhibition at 24 h, 50 ug/ml in data set [13] was determined as 10%. Also, in data set [15], the inhibition at 72 h, 50 ug/ml was determined as 60%.
Regarding `O=c1c(-c2ccco2)nnc2n1CCN2c1ccccc1Cl`, in data set [1], the logKw stood at 2.78. For the same molecule, the inhibition of growth at 50 µg/mL in data set [2] turned out to be 100%; in data set [3], 80%; in data set [4], 80%; in [5] it was 5%; in data set [10] it was 25%; in data set [11] it was 15%. Also, the IC50 in data set [6] is above 160 µM; in data set [7], 90 µM; in data set [8], 110 µM; in data set [9], above 160 µM; in data set [14], above 160 µM; in data set [16] it was 110 µM. In addition, the inhibition at 48 h, 50 ug/ml in [12] was determined as 20%. For the same molecule, in data set [13], the inhibition at 24 h, 50 ug/ml came to 10%. Besides, the inhibition at 72 h, 50 ug/ml in [15] worked out at 20%.
On to `O=c1c(-c2ccco2)nnc2n1CCN2c1cccc(Cl)c1`, for which, in data set [1], the logKw is reported as 3.45. For the same molecule, the inhibition of growth at 50 µg/mL in data set [2] came out at 95%; in [3], 80%; in data set [4], 80%; in data set [5], 20%; in data set [10], 80%; in data set [11] it was 50%. The inhibition at 48 h, 50 ug/ml in [12] was determined as 60%. Further, in data set [13], the inhibition at 24 h, 50 ug/ml was 25%. In [15], the inhibition at 72 h, 50 ug/ml turned out to be 75%.
Regarding `O=c1c(-c2ccco2)nnc2n1CCN2c1ccc(Cl)cc1`, the logKw in data set [1] is 3.45. In addition, the inhibition of growth at 50 µg/mL was found to be 90% in [2]; 50% in data set [3]; 75% in data set [4]; 0% in data set [5]; 15% in data set [10]; 15% in [11]. Also, the inhibition at 48 h, 50 ug/ml in [12] amounted to 80%. The inhibition at 24 h, 50 ug/ml in data set [13] came out at 50%. Besides, the inhibition at 72 h, 50 ug/ml in data set [15] stood at 90%.
As for `O=c1c(-c2ccco2)nnc2n1CCN2c1ccc(Cl)c(Cl)c1`, the logKw in [1] amounted to 4.01. The inhibition of growth at 50 µg/mL in data set [2] is 95%; in data set [3], 50%; in data set [4], 50%; in data set [5], 10%; in [10] it was 40%; in [11], 20%. Also, the inhibition at 48 h, 50 ug/ml in data set [12] came out at 50%. Also, the inhibition at 24 h, 50 ug/ml in [13] turned out to be 0%. Moreover, the inhibition at 72 h, 50 ug/ml in data set [15] worked out at 80%.
For `O=c1c(-c2ccco2)nnc2n1CCN2c1c(Cl)cccc1Cl`, the logKw in data set [1] is recorded as 2.97. The inhibition of growth at 50 µg/mL was found to be 95% in data set [2]; 80% in data set [3]; 80% in data set [4]; 10% in data set [5]; 25% in [10]; 20% in data set [11]. The inhibition at 48 h, 50 ug/ml in [12] was found to be 15%. For the same molecule, the inhibition at 24 h, 50 ug/ml in data set [13] was determined as 10%. In data set [15], the inhibition at 72 h, 50 ug/ml came to 15%.
